Data: article PMC3819105 (Biomaterials science, 2013)
Where a SMILES comes first, the peptide text is derived from it. [ ]: non-standard residue; d: D form. Hica(2S) = CC(C)C[C@H](O)C(=O)O

Tests used:
[1] = Solubility limit in water; type: physicochemical
[2] = TEM of nanofiber formation and degradation; type: physicochemical; settings: 2 mM in PBS, 37°C, 7 days
[3] = Macroscopic hydrogel degradation visualised with Congo red; type: physicochemical
Procedure, shortened: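 50 µM Congo red added to the aqueous peptide solution (sonicated, held overnight at room temperature) while making 15 mM gels. Gels pipetted into multi-well dishes, immersed in PBS at 37°C and photographed over 28 days.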

[4] = Oscillating rheometry of hydrogels; type: physicochemical
Procedure, shortened: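 Peptide held overnight in water at 30 or 15 mM, cast on a glass slide inside an 8-mm filter-paper ring, and gelled under a PBS overlay for 2 h. PBS removed, parallel-plate frequency sweep 0.1–3.162 Hz at 0.1% strain, harmonic distortion under 10%. For ageing, gels held submerged in PBS at 37°C for 1 or 3 days. Mean ± SD of 3–5 separate gels; G'/G'' at 1 Hz compared by ANOVA-Tukey or t-test, p<0.05.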

C3H10T½ cells = assay: 3D microgel cell culture; type: cell-based, mouse; settings: C3H10T½ cells in hydrogel
Procedure, shortened: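 Cells kept in Eagle's Basal Medium with 10% FBS, L-glutamine, 1 mM sodium pyruvate and non-essential amino acids. They were trypsinized, resuspended at 6,000 cells/µL in 10% sucrose with antibiotics, and mixed 1:2 with 22.5 mM aqueous peptide. The mixture (2,000 cells/µL) was pipetted into culture medium in 4–5 µL droplets to gel. Phase contrast imaging at day 3. MTS at 4 h, 3 and 5 days; mean ± SD of 3 wells.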

α-chymotrypsin = settings: cited from earlier work
trypsin = settings: cited from earlier work
papain = settings: cited from earlier work

Molecule | solubility [1] [mM] | Nanofiber state by TEM at day 7 [2] | Time for which integrity of acellular hydrogel could be maintained ([3]; 15 mM acellular hydrogel, PBS, 37°C) | Gel appearance over 28 days (Congo red stained) ([3]; 15 mM hydrogel, immersed in PBS at 37°C, 28 days, representative of 3 gels) | Storage modulus of hydrogel ([4]; 30 mM hydrogel, PBS-gelled 2 hours, 0.1% strain, mean of 3 – 5 samples) [kPa] | Storage modulus (G') relative to Q11 hydrogel ([4]; 30 mM hydrogels, PBS-gelled 2 hours, 0.1% strain, calculated at 1 Hz) | Change of hydrogel moduli (G', G'') over time ([4]; hydrogels submerged in PBS, 37°C, up to day 3) | Proliferation of encapsulated cells (C3H10T½ cells; over 5 days, MTS assay, 3 wells) | Morphology of encapsulated cells (C3H10T½ cells; phase contrast) | Resistance to proteolysis (α-chymotrypsin) | Resistance to proteolysis (trypsin) | Resistance to proteolysis (papain)
CC(=O)N[C@@H](CCC(N)=O)C(=O)N[C@@H](CCC(N)=O)C(=O)N[C@@H](CCCCN)C(=O)N[C@@H](Cc1ccccc1)C(=O)N[C@@H](CCC(N)=O)C(=O)O[C@@H](CC(C)C)C(=O)N[C@@H](CCC(N)=O)C(=O)N[C@@H](Cc1ccccc1)C(=O)N[C@@H](CCC(=O)O)C(=O)N[C@@H](CCC(N)=O)C(=O)N[C@@H](CCC(N)=O)C(N)=O [Depsi-L] (Ac-QQKFQ[Hica(2S)]QFEQQ-NH2; N-terminus assumed) | ≥ 30 | shorter and thinner | about 14 days | faded and disappeared | > 100 | about 6 times | decreased significantly | proliferated | more spread morphology | – | – | –
(AEAEAKAK)2 | – | – | – | – | – | – | – | – | – | highly resistant | highly resistant | highly resistant
